# What was measured:
# DX3puro [αvβ6(−)] cells = assay: Cell binding and internalization, DX3puro cells; assay type: cell-based; conditions: 60 min; n = 4
# Method in brief: (§1)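 Tubes were pretreated with non-fat milk (0.5 % w/v in PBS). DX3puro cells were kept in DMEM with puromycin (2 μg/ml); BxPC-3 cells were kept in RPMI. Both media had 10 % heat-inactivated FBS and 1 % PSG, at 37 °C and 5 % CO2. Integrin expression was checked by flow cytometry beforehand. Radiotracer binding and internalization ran 60 min (n = 4) and are reported as fraction of total radioactivity.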
# BxPC-3 [αvβ6(+)] cells = assay: Cell binding and internalization, BxPC-3 cells; assay type: cell-based; conditions: 60 min; n = 4; mean ± SD
# Method in brief: as §1
# [1] = Serum stability, mouse serum; assay type: in vitro ADME
# Method in brief: (§2)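 Formulated radiotracer (12.5–25 μl, 2–6 MBq) was added to 0.5 ml of either human or mouse serum and incubated at 37 °C in a sealed tube. At each time point an aliquot was withdrawn and serum proteins were precipitated. The supernatant was analysed by HPLC for intact radiotracer.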
# [2] = Serum stability, human serum; assay type: in vitro ADME
# Method in brief: as §2
# [3] = PET imaging, radioactivity remaining in the body; assay type: in vivo, mouse; conditions: 4 h p.i., i.v., PET imaging studies, tumor-bearing mice, n = 4; mean ± SD
# Method in brief: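 Mice bearing xenografts (paired DX3puroβ6/DX3puro or BxPC-3) received 5–7 MBq radiotracer i.v. via tail vein, with mass held at 0.175 nmol (7 nmol/kg for a 25-g mouse). Two mice per scan lay prone under 1.5–2.0 % isoflurane (n = 4/radiotracer). Static PET scans: 15 min at 1, 2, 4 h and 30 min at 6 h p.i., plus CT. Body-retained radioactivity was decay corrected.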
# [4] = Biodistribution in mice bearing paired DX3puroβ6/DX3puro xenograft tumors; assay type: in vivo; conditions: female, athymic nude, mouse, iv, 0.175 nmol per injection, total radioactivity; for tissue uptake at 1 h: 1 h p.i.
# Method in brief: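 Female athymic nude mice carried 3 × 10^6 DX3puro and 3 × 10^6 DX3puroβ6 cells s.c. in DMEM on opposite flanks; studies began at ~0.5 cm tumor diameter. Radiotracer at 1.5–3.3 MBq/animal was given i.v. via tail vein under isoflurane, with mass held at 0.175 nmol by adding nonradioactive peptide. Tissues were taken at 1, 2, 4 or 2, 4, 6 h p.i. (n = 3–4), rinsed and γ-counted; results are decay-corrected % ID/g.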
structure (smiles),measurement,setting,value
"CC(C)C[C@H](NC(=O)[C@H](CC(=O)O)NC(=O)CNC(=O)[C@H](CCCNC(=N)N)NC(=O)[C@H](CC(C)C)NC(=O)[C@H](CC(N)=O)NC(=O)[C@@H]1CCCN1C(=O)[C@@H](NC(=O)[C@H](C)NC(=O)[C@H](CC(N)=O)NC(=O)CCOCCOCCOCCOCCOCCOCCOCCOCCOCCOCCOCCOCCOCCOCCOCCOCCOCCOCCOCCOCCOCCOCCOCCOCCOCCOCCOCCOCCNC(=O)CN1CCN(CC(=O)O)CCN(CC(=O)O)CC1)C(C)C)C(=O)N[C@@H](CCC(N)=O)C(=O)N[C@H](C(=O)N[C@@H](CC(C)C)C(=O)N[C@@H](C)C(=O)N[C@@H](CCC(N)=O)C(=O)N[C@@H](CCCNC(=N)N)C(=O)N[C@H](C(=O)N[C@@H](C)C(=O)N[C@@H](CCCNC(=N)N)C(=O)N[C@H](C(=O)NCCOCCOCCOCCOCCOCCOCCOCCOCCOCCOCCOCCOCCOCCOCCOCCOCCOCCOCCOCCOCCOCCOCCOCCOCCOCCOCCOCCOCCC(N)=O)[C@@H](C)O)C(C)C)C(C)C [[^18F]AlF 1, [^18F]AlF NOTA-αvβ6-BP]",binding to DX3puro cells (of total radioactivity),DX3puro [αvβ6(−)] cells,≤ 1.2%
same,internalization into DX3puro cells (of total radioactivity),DX3puro [αvβ6(−)] cells,≤ 0.5%
same,binding to BxPC-3 cells (of total radioactivity),BxPC-3 [αvβ6(+)] cells,45.1 ± 0.7%
same,internalization into BxPC-3 cells (of total radioactivity),BxPC-3 [αvβ6(+)] cells,31.5 ± 1.3%
same,remaining at 2 h,[1],67%
same,remaining at 2 h,[2],≥ 97%
same,injected radioactivity remaining in the body (decay corrected),[3],21.7 ± 3.4%
same,tissue uptake,"[4]; DX3puro tumor, uptake in DX3puro tumor, all time points (1, 2, 4 h p.i.)",≤ 0.3 %ID/g
same,tissue uptake at 1 h,"[4]; DX3puroβ6 tumor, uptake in DX3puroβ6 tumor, n = 3–4, mean ± SD",2.2 ± 0.5 %ID/g
same,tissue uptake at 4 h,"[4]; DX3puroβ6 tumor, uptake in DX3puroβ6 tumor, 4 h p.i., n = 3–4, mean ± SD",3 ± 0.7 %ID/g
same,tissue uptake at 1 h,"[4]; blood, blood radioactivity, DX3puroβ6/DX3puro model",≤ 0.1 %ID/g

# From article PMC7647958 (Molecular imaging and biology, 2020)
